# In publication PMC9535927 (The Biochemical journal, 2020):
# Like-named read-outs stand apart in the source and are kept apart here.
# Tests used:
# ASCT2 [1] = type: cell-based, rat/human
# ASCT2 [2] = target: T1, ASCT2 (Homo sapiens, UniProt Q15758); experiment: Radiotracer flux: 14C BMAA uptake in ASCT2-transfected MDCK-II cell monolayers; type: cell-based
# T1 sequence (Q15758 1-541): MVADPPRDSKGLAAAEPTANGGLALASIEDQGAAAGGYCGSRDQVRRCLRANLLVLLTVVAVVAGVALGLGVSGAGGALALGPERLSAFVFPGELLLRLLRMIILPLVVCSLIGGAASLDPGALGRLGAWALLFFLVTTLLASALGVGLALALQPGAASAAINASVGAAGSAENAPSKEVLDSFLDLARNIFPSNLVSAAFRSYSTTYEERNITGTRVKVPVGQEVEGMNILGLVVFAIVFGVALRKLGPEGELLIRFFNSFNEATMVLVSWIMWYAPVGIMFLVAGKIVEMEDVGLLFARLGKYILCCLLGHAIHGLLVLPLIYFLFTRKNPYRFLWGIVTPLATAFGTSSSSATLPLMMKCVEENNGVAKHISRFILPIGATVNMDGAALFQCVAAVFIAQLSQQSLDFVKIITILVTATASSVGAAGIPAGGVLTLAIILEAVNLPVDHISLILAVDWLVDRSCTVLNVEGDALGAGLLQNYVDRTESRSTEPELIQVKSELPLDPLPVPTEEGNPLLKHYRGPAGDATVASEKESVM
# Outline: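 ASCT2-transfected MDCK-II cells grown as monolayers on transwell membranes, assayed 48 h after transfection. After washing, 2 mM 14C BMAA was applied apically for 5 min. Apical and basolateral solutions were then aspirated and both sides washed. Cells were extracted in acetonitrile:water (50:50) and the extract counted by liquid scintillation. Uptake is given as pmol/min/cm2 and compared with non-ASCT2-expressing control cells.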
# ASCT2 [3] = conditions: read-out: Ki (competes with alanine for the substrate binding site); cited from earlier work
# rASCT2 = target: T2, rASCT2 (Rattus norvegicus, UniProt D3ZJ25); experiment: Glutamine uptake fluorescence assay; type: cell-based
# T2 sequence (D3ZJ25 1-555): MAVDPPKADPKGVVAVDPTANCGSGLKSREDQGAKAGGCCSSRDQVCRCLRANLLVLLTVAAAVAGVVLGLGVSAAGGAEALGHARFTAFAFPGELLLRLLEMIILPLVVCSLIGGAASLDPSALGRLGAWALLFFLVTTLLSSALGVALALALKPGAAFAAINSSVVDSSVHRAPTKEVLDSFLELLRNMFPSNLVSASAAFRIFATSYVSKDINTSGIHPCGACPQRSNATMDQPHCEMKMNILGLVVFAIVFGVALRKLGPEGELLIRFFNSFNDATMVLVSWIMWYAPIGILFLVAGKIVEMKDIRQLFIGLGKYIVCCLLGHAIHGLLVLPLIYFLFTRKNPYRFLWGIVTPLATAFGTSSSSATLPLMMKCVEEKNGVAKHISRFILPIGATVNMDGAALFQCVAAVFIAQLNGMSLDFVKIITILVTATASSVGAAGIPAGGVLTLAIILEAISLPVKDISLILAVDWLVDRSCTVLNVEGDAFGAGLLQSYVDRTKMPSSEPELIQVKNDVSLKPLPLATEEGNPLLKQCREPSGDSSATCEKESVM
# [4] = cited from earlier work
# [5] = Proton ionisation constants; type: physicochemical; conditions: pH 7.4
# [6] = 4 mM (D-2,3-DAP: up to 4 mM), pH 7.40
# [7] = 2 mM, pH 7.40, intracellular SCN-
structure (smiles),measurement,setting,value
"CNC[C@H](N)C(=O)O [BMAA, β-N-Methylamino-L-Alanine]",inward current relative to the maximum anion current induced by L-alanine,"ASCT2 [1]; pH 7.40, V = 0 mV",less than 20%
same,uptake of 14C BMAA,"ASCT2 [2]; 2 mM, control cells (non-ASCT2 expressing)",163 ± 36 pmol/min/cm^2
same,"transport rate by ASCT2, fold lower than L-glutamine","ASCT2 [2]; if transported at all, inferred from sensitivity of uptake assay",at least 10 fold
"O=C(O)[C@@H]1C[C@@H](Cc2ccc(-c3ccccc3)cc2)CN1 [BPP, (R)-γ-(4-biphenylmethyl)-L-proline]",Ki,ASCT2 [3],3000 nM
"NC[C@@H](N)C(=O)O [D-2,3-DAP]",current elicited on application to ASCT2-expressing cells,ASCT2 [1]; [6],did not produce any current
"NCC[C@H](N)C(=O)O [L-DAB, L-2,4-diaminobutyric acid]",current elicited on application to ASCT2-expressing cells,ASCT2 [1]; [7],"produced an inward current, however, with smaller magnitude than that generated by L-DAP"
"NC[C@H](N)C(=O)O [L-DAP, L-2,3-diaminopropionic acid]",decrease in fluorescence emission in the Venus range (glutamine uptake),rASCT2; 500 μM glutamine plus 2 mM test compound,1.00 ± 1.14%
same,direction of evoked current at low pH,"ASCT2 [1]; 2 mM, extracellular pH below 6.50, V = 0 mV",outwardly directed
same,current elicited on application to ASCT2-expressing cells,ASCT2 [1]; [7],elicited an inwardly-directed current
same,apparent valence from slope of log(Km) vs. voltage,"ASCT2 [1]; extracellular 140 mM NaCl, intracellular 130 mM NaSCN, pH 7.4",0.21 ± 0.04
same,pKa of the α-amino group,[4],6.7
same,protonation of the α-amino group,[5],20%
NCCCC[C@H](N)C(=O)O [L-lysine],current elicited on application to ASCT2-expressing cells,ASCT2 [1]; [6],not significantly different from zero
NCCC[C@H](N)C(=O)O [L-ornithine],current elicited on application to ASCT2-expressing cells,ASCT2 [1]; [6],not significantly different from zero
N[C@@H](COCc1ccccc1)C(=O)O [benzylserine],decrease in fluorescence emission in the Venus range (glutamine uptake),rASCT2; 500 μM glutamine plus 5 mM test compound,2.70 ± 1.25%
NC(=O)CC[C@H](N)C(=O)O [glutamine],decrease in fluorescence emission in the Venus range (glutamine uptake),rASCT2; 500 μM glutamine applied externally alone,11.2 ± 0.89%
NC(=O)CCCC(N)C(=O)O (centres unmarked) [homoglutamine],current elicited on application to ASCT2-expressing cells,ASCT2 [1]; pH 7.4,outward current
